Bioassay records as filed in PubChem BioAssay.
This is a sample that favours compounds with a hit; in the whole collection about 1.8% have one here.
Hck-Nef inh = human Hck-Nef kinase inhibition; P08631; Recombinant Hck-YEEI plus Nef, Z-Lyte FRET kinase assay; 220,000 tested, 0.68% active; inhibition, % at 20 µM; AID 463187;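 active = Hck-Nef kinase inhibition above about 50%, limit read from the data; inactive = inhibition below that limit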
RanGTP-Impb inh = inhibitors of RanGTP-importin-beta interaction, primary screen, biochemical, FRET, CFP-Ran, YFP-importin-beta, homogeneous; cell-free CFP-Ran/YFP-importin-beta FRET ratio; 300,000 tested, 1.1% active; AID 2216; inhibition, % (no concentration beside the values);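 active = more than half of the replicate wells show a fall in the fluorescence ratio signal beyond about 16%, limit read from the data, passing the limit was not always enough; inconclusive = exactly half of the replicate wells pass the set limit; inactive = fewer than half of replicates pass the limit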
Runt-CBFb FRET = inhibitors of human RUNX1 Runt domain binding to CBFb; 220,000 tested, 0.46% active; Q01196+Q13951; inhibition, % at 20 µM; Cerulean-Runt/Venus-CBFb FRET ratio 530/480, 1 h;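 active = inhibition over about 50% at 20 µM in the single-dose screen, limit read from the data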
Target sequence (Q01196 whole entry, looked up, the tested form may be a part): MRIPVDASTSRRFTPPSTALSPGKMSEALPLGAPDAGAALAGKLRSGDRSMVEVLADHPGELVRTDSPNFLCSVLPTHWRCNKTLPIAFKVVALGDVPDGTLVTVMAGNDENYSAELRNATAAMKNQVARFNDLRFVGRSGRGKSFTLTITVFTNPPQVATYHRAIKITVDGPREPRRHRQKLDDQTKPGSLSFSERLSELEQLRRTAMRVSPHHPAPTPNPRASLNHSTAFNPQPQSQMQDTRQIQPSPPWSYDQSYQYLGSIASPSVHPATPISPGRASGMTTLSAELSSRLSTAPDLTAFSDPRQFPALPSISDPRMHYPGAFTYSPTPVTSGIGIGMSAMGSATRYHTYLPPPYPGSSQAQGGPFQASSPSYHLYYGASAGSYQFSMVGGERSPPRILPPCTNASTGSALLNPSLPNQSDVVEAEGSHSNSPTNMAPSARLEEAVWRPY
Target sequence (Q13951 whole entry, looked up, the tested form may be a part): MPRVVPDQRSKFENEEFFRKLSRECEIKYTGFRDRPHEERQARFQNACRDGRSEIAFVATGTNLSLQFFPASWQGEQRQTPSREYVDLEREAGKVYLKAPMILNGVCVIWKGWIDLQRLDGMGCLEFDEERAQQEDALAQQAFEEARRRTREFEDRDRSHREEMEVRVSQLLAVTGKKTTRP
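Assay system: Cerulean-Runt domain fusion protein, energy donor; Signal: fluorescence energy transfer, 422 nm excitation, 530/480 nm emission; Timing: 1 h compound exposure, room temperature; Control set: unlabeled CBFb; Medium: Tris buffer pH 7.5 with salts and BSA; Compound: single test concentration of 20 µM, 1% DMSO final; Probe or stimulus: Venus-CBFb 100 nM.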
Runt-SMMHC FRET = inhibitors of human RUNX1 Runt domain binding to CBFb-SMMHC; Q01196+Q13951; Cerulean-Runt/Venus-CBFb-SMMHC FRET ratio 530/480, 1 h; inhibition, % at 20 µM; 220,000 tested, 0.74% active; AID 1434;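 active = mean inhibition across duplicate retests at 20 µM reaching about 50%, limit read from the data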;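 note: inhibitors lower the FRET ratio by blocking Runt binding to CBFb-SMMHC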
RUNX1 CBFb TR = Runt-CBFb binding inhibition. shares compounds with Runt-CBFb FRET. TR-FRET RUNX1 Runt domain-CBFb binding. inhibition, % at 20 µM. 480 tested, 20% active. AID 1502; in the data active = inhibition above about 40%
YIC FRET counter = counter-screen YIC FRET for RanGTP-importin-beta inhibitors. 1,000 tested, 40% active. IC50, µM. AID 435026. Purified YIC probe, intramolecular FRET ratio YFP/CFP. shares compounds with RanGTP-Impb inh;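 active = fitted half-maximal inhibitory concentration no more than tenfold above the top dose tested; inconclusive = flat fit with 30 to 70% activity, or poor fit; inactive = half-maximal concentration beyond tenfold above the top dose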
Each line names hits and unclear results; the compound was inactive in the other large screens (follow-up assays come after a bar, where shown).

CCC[N+]12CCC(CC1)C(=C(c1ccccc1)c1ccccc1)C2	Runt-CBFb FRET 52 | RUNX1 CBFb TR inactive
COc1ccc2c3c([nH]c2c1)C(C)=NCC3	RanGTP-Impb inh 62, Runt-SMMHC FRET 73
CC(C)OCCCNC(=O)c1c(N)n(CC2CCCO2)c2nc3ccccc3nc12 (centres undefined)	Hck-Nef inh 52.1, RanGTP-Impb inh 102.6, Runt-CBFb FRET 74.0, Runt-SMMHC FRET 61.5
Nc1c(C(=O)OC2CCCCC2)c2nc3ccccc3nc2n1CC1CCCO1 (centres undefined)	RanGTP-Impb inh 23, Runt-CBFb FRET 54, Runt-SMMHC FRET 106 | RUNX1 CBFb TR inactive | YIC FRET counter 27
CCCNC(=O)c1c(N)n(CC2CCCO2)c2nc3ccccc3nc12 (centres undefined)	Hck-Nef inh 57.3, Runt-SMMHC FRET 77.9
CN(C)CCN(C(=O)COc1ccc(Cl)cc1)c1nc2cc3c(cc2s1)OCO3	none (no result: Hck-Nef inh, Runt-CBFb FRET, Runt-SMMHC FRET)
CC(=O)N1CN2CN(C(C)=O)CC(C(=O)c3ccc([N+](=O)[O-])cc3)(C2)C1	none
C[C@]12CCC(=O)CC1CCC1C2CC[C@]2(C)C(OC(=O)CCC(=O)O)CCC12 (some centres undefined)	none (no result: Hck-Nef inh, Runt-CBFb FRET, Runt-SMMHC FRET)
C=CCN1CCc2cccc3c2[C@H]1Cc1ccc(O)c(O)c1-3	RanGTP-Impb inh 18.7 (no result: Hck-Nef inh, Runt-CBFb FRET, Runt-SMMHC FRET) | YIC FRET counter inactive
CC(=O)c1c(O)n(-c2cccc(Cl)c2)c(=O)[nH]c1=O (tested in a mixture with another compound)	none
CN1CC2=CC(O)CC3Oc4c(O)ccc(c4[C@]23C)C1 (some centres undefined)	RanGTP-Impb inh 25.5 (no result: Hck-Nef inh, Runt-CBFb FRET, Runt-SMMHC FRET) | YIC FRET counter inactive
CC(C)CCn1c(=O)c(C(=O)NCc2ccc3c(c2)OCO3)c(O)c2ccccc21	none (no result: Hck-Nef inh, Runt-CBFb FRET, Runt-SMMHC FRET)
Cc1cc(C=C(C#N)C#N)ccc1N1CCCC1	RanGTP-Impb inh 31 | YIC FRET counter inactive
CCCCn1c(=O)c(C(=O)NCc2ccccc2OC)c(O)c2ccccc21	none (no result: Hck-Nef inh, Runt-CBFb FRET, Runt-SMMHC FRET)
CCCCn1c(N)c(C(=O)OCCOC)c2nc3ccccc3nc21	Hck-Nef inh 66, RanGTP-Impb inh inconclusive, Runt-CBFb FRET 62, Runt-SMMHC FRET 107 | RUNX1 CBFb TR inactive
COCCOC(=O)c1c(N)n(Cc2ccccc2)c2nc3ccccc3nc12	RanGTP-Impb inh 19, Runt-CBFb FRET 51, Runt-SMMHC FRET 108 | RUNX1 CBFb TR inactive | YIC FRET counter 46
C=CCN1C(=O)/C(=C/c2ccc(N3CCOCC3)o2)C(=O)NC1=S	none
O=C1NC(=S)NC(=O)C1=Cc1cccn1-c1ccc(O)cc1	Runt-CBFb FRET 57 | RUNX1 CBFb TR 90
O=c1c2ccccc2nc(SCC2CCCCO2)n1-c1ccccc1 (centres undefined)	none
CN1C(=O)/C(=C/c2cccn2-c2ccc3ccccc3c2)C(=O)NC1=S	none
CC(=O)O[C@H]1CC[C@@]2(C)[C@H](C1)C(=O)C[C@H]1[C@@H]3CC[C@@H]4[C@@H](CN5C[C@@H](C)CC[C@H]5[C@@]4(C)O)[C@@H]3C[C@@H]12	none (no result: Hck-Nef inh, Runt-CBFb FRET, Runt-SMMHC FRET)
CCOc1cccc(CNCCc2c(C)[nH]c3ccc(OC(F)(F)F)cc23)c1O	none (no result: Hck-Nef inh, Runt-CBFb FRET, Runt-SMMHC FRET)
CC(=O)N1CN2CN(C(C)=O)CC(C(=O)c3ccccc3)(C2)C1	RanGTP-Impb inh 20.7 | YIC FRET counter inactive
CN1C(=O)C(=Cc2ccccc2OS(=O)(=O)c2ccccc2)C(=O)N(C)C1=O	none (no result: Hck-Nef inh, Runt-CBFb FRET, Runt-SMMHC FRET)
Cc1ncc(CN2CCCC(C(=O)c3ccc(C(C)(C)C)cc3)C2)s1 (centres undefined)	none
CC[n+]1c(/C=C/N(C)c2ccccc2)sc2ccc(Cl)cc21	RanGTP-Impb inh inconclusive, Runt-CBFb FRET 55 | RUNX1 CBFb TR inactive
CC(C)n1c(O)c(C2c3cc(Cl)ccc3Oc3[nH]c(=O)n(C(C)C)c(=O)c32)c(=O)[nH]c1=O (centres undefined)	RanGTP-Impb inh 22, Runt-CBFb FRET 60, Runt-SMMHC FRET 75 | RUNX1 CBFb TR inactive | YIC FRET counter inactive
Cc1ccc(Cn2ccccc2=N)cc1	none (no result: Hck-Nef inh, Runt-CBFb FRET, Runt-SMMHC FRET)
O=C(Nc1cccc(OC(=O)N2CCOCC2)c1)N1CCOCC1	none
OC(CN1CCOCC1)c1csc2ccccc12 (centres undefined)	none (no result: Hck-Nef inh, Runt-CBFb FRET, Runt-SMMHC FRET)
COc1ccccc1NC(=O)c1cn(CCC#N)nc1-c1cccc(Cl)c1	none (no result: Hck-Nef inh, Runt-CBFb FRET, Runt-SMMHC FRET)
CC(C)OC(=O)c1c(N)n(CC2CCCO2)c2nc3ccccc3nc12 (centres undefined)	RanGTP-Impb inh 23.6, Runt-CBFb FRET 71.8, Runt-SMMHC FRET 92.0 | YIC FRET counter 19.9
CCCCCn1c(N)c(C(=O)NCc2cccs2)c2nc3ccccc3nc21	RanGTP-Impb inh 56
